Assay results as given in ChEMBL document CHEMBL1134930, “Novel nucleotide phosphonate analogues with potent antitumor activity” (Bioorg Med Chem Lett, 2002).

Tests used:
NCI-H460 = experiment: Compound was evaluated for its in vitro activity in human solid tumor cell line H-460 measured in a [3H]thymidine incorporation assay; format: functional, cell-based; conditions: NCI-H460, 72 h
Summary of the method: (§1)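 Cell lines adapted to RPMI medium, exposed to compound for 72 h at 37 °C under 5% CO2. Methyl-[3H]-thymidine (0.5 μCi) added for the final 16 h, then incorporation measured. Antiproliferative IC50 (μM) reported.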

MCF7 = experiment: Compound was evaluated for its in vitro activity in human solid tumor cell line MCF-7 measured in a [3H]thymidine incorporation assay; format: functional, cell-based; conditions: MCF7, 72 h; summary of the method: as §1
SF-268 = experiment: Compound was evaluated for its in vitro activity in human solid tumor cell line SF-268 measured in a [3H]thymidine incorporation assay; format: functional, cell-based; conditions: SF-268, 72 h; summary of the method: as §1
MRC5 = experiment: Cytotoxicity of compound was evaluated against MRC-5 cell line.; format: functional; conditions: Homo sapiens

| Compound | IC50 (NCI-H460) [µM] | IC50 (MCF7) [µM] | IC50 (SF-268) [µM] | CC50 (MRC5) [µg/mL] |
| --- | --- | --- | --- | --- |
| Nc1nc(NC2CC2)c2ncn(C[C@@H]3CC[C@@H](P(=O)(O)O)O3)c2n1 | > 100 | > 100 | > 100 | – |
| Nc1nc(O)c2ncn(C[C@@H]3CC[C@H](P(=O)(O)O)O3)c2n1 | 40 | 67 | > 100 | > 10 |
| Nc1nc(NC2CC2)c2ncn(C[C@H]3O[C@@H](P(=O)(O)O)C[C@@H]3O)c2n1 | 20 | 48 | 28 | – |
| N.Nc1nc(O)c2ncn(C[C@@H]3CC[C@@H](P(=O)(O)O)O3)c2n1 | 64 | > 100 | > 100 | 28 |
| Nc1nc(N)c2ncn(C[C@@H]3CC[C@@H](P(=O)(O)O)O3)c2n1 | 57 | 52 | > 100 | – |
| Nc1nc(O)c2ncn(C[C@H]3O[C@@H](P(=O)(O)O)[C@H](O)[C@@H]3O)c2n1 | > 100 | > 100 | > 100 | – |

The next lines start with results.

| IC50 (NCI-H460) [µM] | IC50 (MCF7) [µM] | IC50 (SF-268) [µM] | Compound | CC50 (MRC5) [µg/mL] |
| --- | --- | --- | --- | --- |
| 30 | 53 | 13 | Nc1nc(O)c2ncn(C[C@H]3O[C@H](P(=O)(O)O)C[C@@H]3O)c2n1 | – |
| 0.53 | 0.67 | 0.14 | Nc1nc(O)c2ncn(C[C@H]3O[C@@H](P(=O)(O)O)C[C@@H]3O)c2n1 | – |
| 44 | > 100 | > 100 | Nc1nc(O)c2ncn(C[C@H]3O[C@@H](P(=O)(O)O)C[C@@H]3F)c2n1 | – |
| 7.1 | > 12 | 44 | Nc1nc(O)c2ncn(C[C@H]3O[C@@H](P(=O)(O)O)C[C@H]3F)c2n1 | – |
| 0.71 | 1.4 | 1.2 | Nc1nc(N)c2ncn(C[C@H]3O[C@@H](P(=O)(O)O)C[C@@H]3O)c2n1 | – |
| 7.6 | 5.6 | 2.4 | CO[C@H]1C[C@H](P(=O)(O)O)O[C@@H]1Cn1cnc2c(O)nc(N)nc21 | – |
